Screening results (PubChem BioAssay)
Compounds with a hit are over-represented: about 2.5% of the library has one in this group of screens.
N-glyco inh – N-linked glycosylation inhibition | AID 588692 | reporter increase, % at 12.5 µM | 360,000 compounds, 0.23% hits | D54 ERlucT glycosylation luciferase reporter, 24 h; percent of 100 nM tunicamycin response;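 active = mean luciferase reporter signal, scaled so untreated is 0 and the glycosylation-blocking control 100, at or above a set limit in every replicate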;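 note: luciferase carries N-glycosylation sites so blocking glycosylation raises the light; 0% = median of neutral control wells and 100% = median of 100 nM tunicamycin wells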
PAX8 inh HTS – PAX8 transcriptional activity inhibition | RMG-I TPO-luciferase reporter, SteadyGlo, 24 h | inhibition, % at 12.6 µM | 360,000 compounds, 1.2% hits;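 active = mean replicate inhibition at least 60% with every replicate also reaching 60%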;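 note: luciferase light reporting Pax8 driven TPO promoter activity; plate controls were median of neutral control wells for no effect and mitoxantrone controls for full effect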
EWS-Fli inh – blocks EWS/Fli oncoprotein-driven transcription | inhibition, % at 12.6 µM | 350,000 compounds, 0.67% hits | A673 NR0B1-luciferase reporter, viability-normalised;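 active = mean inhibition of at least 50% after viability correction, with every replicate also passing that limit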;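 note: firefly luciferase signal divided by Alamar Blue viability fluorescence both relative to DMSO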
Env fusion inh – HIV envelope-mediated fusion inhibition. HeLa-JRFL Env/CEM21 cell fusion, luciferase. inhibition, % at 12.3 µM. 360,000 compounds, 1.1% hits. AID 651610;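 active = mean replicate inhibition score of at least 50 and every replicate individually at or above 50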;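 note: 0% = plate neutral controls and 100% = maraviroc near 300 nM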
MLL AF4-AF9 inh – MLL-AF4/AF9 protein interaction inhibition | AlphaScreen, biotin-AF4 peptide binding to FLAG-AF9 | inhibition, % at 10 µM | 350,000 compounds, 0.47% hits;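 active = every replicate reaching a set inhibition limit, whatever the replicate mean, cut at about 25% in these data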;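 note: 0% = plate neutral control median and 100% = total signal loss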
Target sequence (P42568 whole entry, looked up): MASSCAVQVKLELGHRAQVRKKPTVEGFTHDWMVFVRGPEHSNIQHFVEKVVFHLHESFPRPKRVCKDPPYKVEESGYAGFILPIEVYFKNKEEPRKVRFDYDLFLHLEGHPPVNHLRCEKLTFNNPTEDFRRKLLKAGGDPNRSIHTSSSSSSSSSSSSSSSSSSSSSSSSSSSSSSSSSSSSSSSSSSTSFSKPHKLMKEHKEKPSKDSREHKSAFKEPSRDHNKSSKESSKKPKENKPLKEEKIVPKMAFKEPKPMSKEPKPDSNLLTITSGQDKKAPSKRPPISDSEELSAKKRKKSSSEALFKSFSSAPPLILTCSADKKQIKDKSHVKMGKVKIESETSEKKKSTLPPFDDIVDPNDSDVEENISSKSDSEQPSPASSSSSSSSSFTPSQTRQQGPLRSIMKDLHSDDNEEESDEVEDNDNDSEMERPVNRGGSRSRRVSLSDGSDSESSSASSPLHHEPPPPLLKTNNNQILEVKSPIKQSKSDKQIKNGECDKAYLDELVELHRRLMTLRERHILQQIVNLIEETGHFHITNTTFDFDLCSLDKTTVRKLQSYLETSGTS
FN deposition inh – fibronectin deposition inhibition; AH1F fibroblasts, Alexa488-fibronectin deposition fluorescence, overnight; inhibition, % at 12.6 µM; 350,000 compounds, 0.086% hits;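 active = mean inhibition across replicates of 30% or more, regardless of how many single replicates reach that level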;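 note: positive control wells lacked labelled fibronectin entirely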
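Assay system: AH1F fibroblast monolayer, labelled fibronectin deposition. Amount: 10000 cells per well. Also added: labelled fibronectin 24 nM. Compound: single-point pinned compound. Incubation: cell attachment 1 h, compound and FN exposure overnight. Detection: fluorescence after three HBSS washes, excitation 485 nm, emission 525 nm. Read-out: inhibition of fibronectin deposition signal.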
DNA binder FP – DNA binding small molecules. shares compounds with EWS-Fli inh. salmon sperm DNA acridine orange fluorescence polarization. AC35, µM (highest dose often 68 µM), for inactives: at the top dose activity change, negative = DNA binding. 640 compounds, 2% hits. AID 720586;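 active = fitted curve reaches a 35% signal fall AC35 below twice the sample's top valid tested dose, actives reach about 48 µM in these data; inactive = the rest, including activity in the rising direction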;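 note: lower polarization ratio signals compound binding to DNA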
Numbers without * were called inactive; [ ] = dose if it differs, or a comment.

Screening C[C@@H]1CN([C@H](C)CO)C(=O)c2cc(NC(=O)CCCCCC(=O)Nc3ccccc3N)ccc2O[C@H]1CN(C)S(=O)(=O)c1ccc(Cl)cc1 returned EWS-Fli inh 52*, MLL AF4-AF9 inh -2, FN deposition inh -9 and DNA binder FP -9%.
Screening COc1ccc2c3c(n(C)c2c1)[C@@H](CO)N(S(C)(=O)=O)CC31CN(C(=O)C2CCCC2)C1 returned PAX8 inh HTS -18, EWS-Fli inh 0 and MLL AF4-AF9 inh 0.
For COc1ccc2c3c(n(C)c2c1)[C@@H](CO)NCC31CCN(Cc2ccc(-c3ccccn3)cc2)CC1 the results were EWS-Fli inh 12 and MLL AF4-AF9 inh inconclusive.
`C[C@@]12C(=O)N(c3cccc(F)c3)C(=O)N1[C@H](c1ccc(F)cc1)[C@@H]1C(=O)N(C3CCCCC3)C(=O)[C@@H]12` gave N-glyco inh 0.
`CCCCC[C@H](C)N1C[C@H](COCc2ccccc2)Oc2cc(N3CC[C@@H](N(C)C)C3)ccc2S1(=O)=O` gave PAX8 inh HTS 26, EWS-Fli inh 59*, MLL AF4-AF9 inh 14, FN deposition inh 4 and DNA binder FP -4%.
For O=c1cc(CN2CCN(Cc3ccccc3)CC2)c2ccc(O)c(O)c2o1 the results were N-glyco inh -4, PAX8 inh HTS 29, EWS-Fli inh 52*, Env fusion inh -4, MLL AF4-AF9 inh 3, FN deposition inh 5 and DNA binder FP -5%.
For CN(C)[C@@H]1CCC[C@@H]1OC(=O)C(c1ccccc1)c1ccccc1 the results were N-glyco inh 0, PAX8 inh HTS -23, EWS-Fli inh 87*, Env fusion inh -10, MLL AF4-AF9 inh 0 and DNA binder FP -1%.
For Cc1nc2ncccn2c1-c1csc(Nc2ccc(O)cc2)n1 the results were N-glyco inh 14, PAX8 inh HTS -20, EWS-Fli inh 58*, Env fusion inh 12, MLL AF4-AF9 inh 3 and DNA binder FP 9%.
Screening CN1C[C@H](O)COC[C@H]2O[C@@H](CC(=O)NC3CCC3)CC[C@@H]21 returned PAX8 inh HTS -37, EWS-Fli inh -11, Env fusion inh -1[16.7 µM], MLL AF4-AF9 inh -3 and FN deposition inh -6.
Screening C/C=C/c1ccc([C@H]2[C@H](CO)N(C(=O)C3CCCC3)C23CN(C(=O)NC(C)C)C3)cc1 returned FN deposition inh 9.
C/C(=N\OCc1cccc(C(=O)O)c1)c1ccc(Cl)cc1 was read as N-glyco inh -10, PAX8 inh HTS 81*, EWS-Fli inh 84*, Env fusion inh 62*, MLL AF4-AF9 inh -3, FN deposition inh -2 and DNA binder FP -14%.
Screening C[C@H](CO)N1C[C@H](C)[C@@H](CN(C)Cc2ccc(C(F)(F)F)cc2)Oc2ccc(NC(=O)Nc3ccccc3)cc2C1=O returned EWS-Fli inh 10, Env fusion inh -7[16.7 µM] and MLL AF4-AF9 inh -1.
C[C@@H]1CCCCO[C@@H](CN(C)S(C)(=O)=O)[C@H](C)CN([C@H](C)CO)C(=O)c2cc(NC(=O)Nc3ccc(C(F)(F)F)cc3)ccc2O1 was read as PAX8 inh HTS 8, EWS-Fli inh -4, Env fusion inh -6[16.7 µM] and MLL AF4-AF9 inh 5.
Screening CCN1C/C(=C/c2ccc(OC)c(O)c2)C(=O)/C(=C/c2ccc(OC)c(O)c2)C1 returned N-glyco inh 24, PAX8 inh HTS 18, EWS-Fli inh 53*, Env fusion inh -116, MLL AF4-AF9 inh 0 and DNA binder FP 1%.
`COc1ccc2c3c(n(C)c2c1)[C@@H](CO)N(C(=O)C1CCCC1)CC31CCN(C(=O)CC2CC2)CC1` gave PAX8 inh HTS 5, EWS-Fli inh -1 and MLL AF4-AF9 inh -2.
`Cn1cc(-c2ccc(Cl)cc2)cc(C#N)c1=O` gave N-glyco inh 2, PAX8 inh HTS 10, EWS-Fli inh 1, Env fusion inh -28, MLL AF4-AF9 inh 0 and FN deposition inh -5.
Screening C[C@@H]1CN([C@@H](C)CO)C(=O)c2cccc(NS(=O)(=O)c3cccs3)c2O[C@H]1CN(C)S(=O)(=O)c1ccc(Cl)cc1 returned PAX8 inh HTS -21, EWS-Fli inh 3, Env fusion inh 12[16.7 µM] and MLL AF4-AF9 inh -1.
Screening COc1ccc(NC(=O)N2CCCCN3[C@@H](CO)[C@H](c4ccc(C5=CCCCC5)cc4)[C@@H]3C2)cc1 returned PAX8 inh HTS -12, EWS-Fli inh 71*, MLL AF4-AF9 inh 21 and DNA binder FP -2%.
Screening C=C1C(=O)O[C@@H]2[C@H]1[C@@H](OC(=O)/C(C)=C/C)C/C(C)=C\C(=O)/C=C(\C)[C@@H]2O returned N-glyco inh 8, PAX8 inh HTS 98*, EWS-Fli inh 73*, Env fusion inh -141, MLL AF4-AF9 inh -12, FN deposition inh 0 and DNA binder FP -6%.
COc1cc2ccccc2cc1C(=O)N1CCN(C(C)=O)CC1 was read as N-glyco inh 0, PAX8 inh HTS 8, EWS-Fli inh 8, Env fusion inh 0, MLL AF4-AF9 inh -1 and FN deposition inh -5.
CCCCN(C(=O)COC(=O)c1ccc(C)s1)c1c(N)n(CCC)c(=O)[nH]c1=O was read as N-glyco inh 3, PAX8 inh HTS -4, EWS-Fli inh 0, Env fusion inh 3, MLL AF4-AF9 inh -1 and FN deposition inh -11.
COC(=O)c1ccccc1-c1c2ccc(=N)cc-2oc2cc(N)ccc12 was read as N-glyco inh 1, PAX8 inh HTS 96*, EWS-Fli inh 86*, Env fusion inh 53, MLL AF4-AF9 inh -7, FN deposition inh inactive and DNA binder FP <0.03µM*.
`CO[C@H]1CN(C)C(=O)c2ccc(NC(=O)NC(C)C)cc2OC[C@H](C)N(S(C)(=O)=O)C[C@H]1C` gave PAX8 inh HTS -27, MLL AF4-AF9 inh -8 and FN deposition inh -24.
For C[C@H](CO)N1C[C@H](C)[C@H](CN(C)Cc2ccc(Oc3ccccc3)cc2)Oc2ccc(NC(=O)CCCCCC(=O)Nc3ccccc3N)cc2CC1=O the results were PAX8 inh HTS 16, EWS-Fli inh 61*, Env fusion inh 23[16.7 µM], MLL AF4-AF9 inh 2 and DNA binder FP -12%.
For N#C/C(=C\Nc1ccc2cn[nH]c2c1)c1nc(-c2ccc(Cl)cc2)cs1 the results were N-glyco inh -8, PAX8 inh HTS 35, EWS-Fli inh 22, Env fusion inh -26, MLL AF4-AF9 inh -3 and FN deposition inh 15.
